In the library only some 4.9% were active in any assay of this set; here they are far more common.
HSF1 inhib: HSF1 inhibition; NIH3T3-HGL HSE-luciferase, MG132-induced, luminescence 8 h; hits give low values; activity change, negative = inhibition, % at 7.5 µM (by protocol); hit rate 0.77% among 300,000; AID 2098;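 active means more than half of replicate wells show activity change below -50%, luminescence cut by over half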;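 further: luciferase reports HSF-1 transcriptional activity via heat shock element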
Lipid droplet: hepatic lipid droplet formation modulation | hit rate 0.4% among 240,000 | AID 1656 | inhibition, % at 6.5 µM | AML12 mouse hepatocytes, oleate lipid droplets, BODIPY imaging;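 active means lipid droplet intensity inhibited by at least 50%, with more than 500 cells counted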
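material = mouse AML12 hepatocyte cell line, fixed after treatment | also added = 100 µM oleic acid challenge | doses = compound at 6.5 µM only | schedule = overnight exposure | technique = Image-based BODIPY and DAPI two-channel analysis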
HSF1 activator: increases HSF-1 driven luciferase reporter signal | NIH3T3-HGL HSF-1 luciferase reporter, MG132, 8 h; 100% = twice DMSO control signal | activation, % at 9 µM | hit rate 1.7% among 300,000;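 active means mean replicate activation of at least 50% with a set share of replicates each reaching 50%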
PHOSPHO1 inh: PHOSPHO1 (human) inhibition; Q8TCT1; AID 1565; inhibition, % at 13.3 µM; recombinant PHOSPHO1, absorbance phosphatase assay; hit rate 1.1% among 290,000; in the data active means inhibition above about 60%
Target sequence (Q8TCT1 whole entry, looked up): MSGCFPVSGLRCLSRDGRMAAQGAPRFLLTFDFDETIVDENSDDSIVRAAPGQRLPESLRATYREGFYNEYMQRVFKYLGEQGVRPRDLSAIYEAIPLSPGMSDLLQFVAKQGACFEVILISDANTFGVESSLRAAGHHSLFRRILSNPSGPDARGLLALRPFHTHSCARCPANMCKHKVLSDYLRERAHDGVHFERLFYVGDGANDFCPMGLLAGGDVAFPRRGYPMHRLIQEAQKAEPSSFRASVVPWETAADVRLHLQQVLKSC
CHT PAM: human CHT allosteric activation; Q9GZV3; CHT-expressing cells, membrane potential dye, choline EC20; hits give high values; LV-AA mutant CHT in HEK293 cells; B-score at 10 µM; hit rate 0.49% among 310,000;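 active means initial fluorescence not abnormally high and integrated response B-score, plate-corrected, over 3 SD above library mean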
CHT inh: human CHT choline transport inhibition; hit rate 0.86% among 310,000; B-score at 10 µM; AID 488975; CHT-expressing cells, membrane potential dye, choline response; hits give low values; Q9GZV3;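 active means B-score over 3 SD under the library average, and starting fluorescence ratio not unusually high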;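 further: choline stimulus applied at its EC90 after an EC20 pre-addition; B-score computed on integrated fluorescence ratio after choline addition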
CHT block conf: confirmation of human choline transporter CHT inhibitors; shares compounds with CHT inh; hit rate 70% among 2,400; CHT activity remaining % of control (hits give low values), % at 10 µM; CHT-expressing cells, choline membrane potential dye; LV-to-AA substituted CHT, HEK293 cells;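 active means choline transporter activity left, mean of duplicates at 10 µM, below buffer-only control mean minus 3 SD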;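 further: depolarization triggered by choline at its EC90 following an EC20 pre-addition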
HEK293 MPD ctr: counter-screen for CHT inhibitors: effect in parental HEK293 cells. membrane potential ratio readout (active if shifted either direction beyond buffer ±3SD; no single direction) at 10 µM. membrane potential dye, choline response; active = decrease or increase beyond buffer ±3SD. shares compounds with CHT inh. hit rate 4% among 2,400;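 further: parental cells lack the transporter so any hit is non-specific; ratio is peak minus trough fluorescence over baseline after EC90 choline challenge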
Each line names hits and unclear results; the compound was inactive in the other large screens (follow-up assays come after a bar, where shown).

CC1CCCN(C(=O)C2CCC(CNc3c(N4CCCCC4)c(=O)c3=O)CC2)C1 (configuration not stated)	CHT inh -6 | CHT block conf inactive | HEK293 MPD ctr inactive
CC(=O)c1cc(CN2CCC(N3CCC(C(=O)NC(C)C)CC3)CC2)cs1	none
COc1ccccc1N1C(=S)N=C(Nc2c(C)cccc2C)C12CCCC2	none
CC(C)CNC(=O)NC(=O)COC(=O)C1CSC2(c3ccc(F)cc3)CCC(=O)N12 (configuration not stated)	none
Nc1ncnc2c1ncn2[C@@H]1O[C@H](CO)[C@@H](O)[C@H]1O	CHT inh -5.97 | CHT block conf 29.7% | HEK293 MPD ctr inactive
Cc1ccc(NC(=O)COC(=O)C2CSC3(C)CCC(=O)N23)cc1S(=O)(=O)N1CCOCC1 (configuration not stated)	CHT inh -7.3 | CHT block conf inactive | HEK293 MPD ctr inactive
CCOC(=O)CC1(CC(=O)OCC)NC(=O)c2c(C)sc(C(=O)OCC)c2N1	CHT inh -5.1 | CHT block conf 38% | HEK293 MPD ctr inactive
CC(C)C(c1nnnn1C1CCCCC1)N1CCc2ccccc2C1 (configuration not stated)	none (no result: Lipid droplet)
O=C(O)CN1C(=O)/C(=C\c2ccccc2OCc2ccc(F)cc2)SC1=S	none
CCOC(=O)c1nc(NNC(=O)c2ccc([N+](=O)[O-])cc2)sc1C	CHT inh -9.9 | CHT block conf 54% | HEK293 MPD ctr inactive
CCc1ccc(C(C)NC(=S)NC2CCCCC2)cc1 (configuration not stated)	CHT inh -8.1 | CHT block conf 49% | HEK293 MPD ctr inactive
CN1CCN(CCOCCOc2ccc(Br)cc2Cl)CC1	CHT inh -6.7 | CHT block conf 56% | HEK293 MPD ctr inactive
COc1ccc(C(=O)NCc2nc(C)c(C)s2)cc1OC1CCN(C(C)C)CC1	CHT inh -13 | CHT block conf 3.8% | HEK293 MPD ctr inactive
COc1ccc(CCNC(=O)C(C)c2ccc([N+](=O)[O-])cc2)cc1 (configuration not stated)	CHT inh -5.5 | CHT block conf inactive | HEK293 MPD ctr inactive
CCCCOC(=O)/C(=C\c1ccc([N+](=O)[O-])o1)NC(=O)c1ccccc1	none
COC(=O)C1CN(C(=O)C(C)Oc2ccccc2Cl)c2ccccc2O1 (configuration not stated)	CHT inh -5.2 | CHT block conf 71% | HEK293 MPD ctr inactive
CCNC(=S)N1C2CCC1CC(NC(=O)NC1CCCCC1)C2 (configuration not stated)	none (no result: HSF1 inhib, HSF1 activator)
CC(C)CC(NS(=O)(=O)OCC(Cl)(Cl)Cl)c1ccccc1 (configuration not stated)	none
Cc1ccc(NC(=S)NNC(=O)c2cccc([N+](=O)[O-])c2)cc1Cl	PHOSPHO1 inh 74, CHT inh -5.7 | CHT block conf 54% | HEK293 MPD ctr inactive
CCc1ccccc1NC(=O)c1ccc(CN2CCC(Cc3ccccc3)CC2)cc1	CHT inh -9.57 (no result: Lipid droplet) | CHT block conf 48.3% | HEK293 MPD ctr inactive
CC1OC(Nc2ccc(N=Nc3ccccc3)cc2)C(O)C(O)C1O (configuration not stated)	none
CC(=S)/C=C1\Sc2ccccc2N1C	none (no result: Lipid droplet)
Oc1c(Br)cc(Br)cc1C=Nc1cccc2ncccc12	HSF1 activator 62, CHT inh -8.2 (no result: Lipid droplet, PHOSPHO1 inh) | CHT block conf 53% | HEK293 MPD ctr inactive
O=C(Nc1cc(C(F)(F)F)ccc1-n1cncn1)c1ccc([N+](=O)[O-])o1	CHT inh -6.1 (no result: Lipid droplet, PHOSPHO1 inh) | CHT block conf 33% | HEK293 MPD ctr inactive
CCCCn1c(SCc2nnc(-c3ccccc3)o2)nc2c1c(=O)n(C)c(=O)n2C	CHT inh -5.6 (no result: Lipid droplet) | CHT block conf 34% | HEK293 MPD ctr inactive
O=C1CC2c3ccccc3C1C1C(=O)N(Cc3ccccc3)C(=O)C21 (configuration not stated)	none
Cc1ccc(-n2nc(C)c(C3(O)C(=O)N(C)c4ccccc43)c2N)cc1 (configuration not stated)	none
CN(Cc1cccs1)c1ncnc2sccc12	CHT inh -7.4 | CHT block conf 50% | HEK293 MPD ctr inactive
Cc1cc(C)c2[nH]c(=O)c(C(c3nnnn3CC3CCCO3)N3CCC(C)CC3)cc2c1 (configuration not stated)	none
O=C(Nc1cccc2cccnc12)c1cc(F)c(F)cc1Cl	none
CN1c2ccccc2C(O)=C(C(=S)Nc2ccc(F)c(Cl)c2)S1(=O)=O	CHT inh -6.4 | CHT block conf 48% | HEK293 MPD ctr inactive
NC(=O)c1sc(-c2ccsc2)cc1NS(=O)(=O)c1ccc(C(F)(F)F)cc1	CHT inh -6.9 | CHT block conf inactive | HEK293 MPD ctr inactive
COc1ccc(CCNC(=O)[C@H](CCSC)NC(=O)N2CCn3c2nc2ccccc23)cc1OC	none
Cc1onc(-c2ccccc2)c1C(=O)NNC(=S)NC(=O)c1ccc(Br)cc1	CHT inh -6.2 | CHT block conf 55% | HEK293 MPD ctr inactive
CN1/C(=C/C(=O)c2nc(S(C)(=O)=O)ncc2Cl)C(C)(C)c2ccccc21	HSF1 inhib -92, CHT inh -11 (no result: Lipid droplet) | CHT block conf 54% | HEK293 MPD ctr inactive
O=C(CSc1nccc(-c2ccc(Br)cc2)n1)NCCc1ccccc1	none
CC(C(=O)Nc1ccccc1Cl)N(c1ccccc1)S(C)(=O)=O (configuration not stated)	none
C#CC[N+](CC)(CC)CC#Cc1ccccc1	CHT inh -7.72 | CHT block conf 34.6% | HEK293 MPD ctr inactive
CCN(CC)S(=O)(=O)c1cc(C(=O)Nc2nncs2)c(Cl)cc1Cl	CHT inh -9.5 | CHT block conf 50% | HEK293 MPD ctr inactive
COc1ccc(NC(=O)c2cc3nc(-c4ccccc4)cc(-c4ccccc4)n3n2)c(OC)c1	none (no result: Lipid droplet)
OC[C@H](O)[C@H](O)[C@@H](O)[C@@H](O)[C@@H]1SC(c2ccccc2)=NN1c1ccccc1	none
CCc1cc(CNC(=O)c2ccc(OC)c(OC3CCN(C(C)C)CC3)c2)on1	CHT inh -16 | CHT block conf 2.2% | HEK293 MPD ctr inactive
COC(=O)c1cc(N=C(N)N=C(N)N)cc(C(=O)OC)c1	none
Cc1cccc(C(=O)N[C@H](C(=O)Nc2ncc(C)s2)C(C)C)c1	CHT inh -11 | CHT block conf inactive | HEK293 MPD ctr inactive
Cc1cc(C)n(-c2ccc(NC(=O)C3CCCCN3C(=O)c3ccc(C)s3)cc2)n1 (configuration not stated)	none

Assay outcomes deposited in PubChem BioAssay by several laboratories.
